Measured values as given in ChEMBL document CHEMBL1153230, “Synthesis and evaluation of 3-amino-6-aryl-pyridazines as selective CB(2) agonists for the treatment of inflammatory pain” (Bioorg Med Chem Lett, 2010).
Values after ≈ are worked out from the molar mass of the structure shown. Active and inactive are the calls of the source. No cut-off for these calls is given here.

Tests used:
[1] = biological target: T1, Cannabinoid receptor 2 (Homo sapiens, UniProt P34972); assay: Agonist activity at human CB2 receptor; format: functional
T1 sequence (P34972 whole entry): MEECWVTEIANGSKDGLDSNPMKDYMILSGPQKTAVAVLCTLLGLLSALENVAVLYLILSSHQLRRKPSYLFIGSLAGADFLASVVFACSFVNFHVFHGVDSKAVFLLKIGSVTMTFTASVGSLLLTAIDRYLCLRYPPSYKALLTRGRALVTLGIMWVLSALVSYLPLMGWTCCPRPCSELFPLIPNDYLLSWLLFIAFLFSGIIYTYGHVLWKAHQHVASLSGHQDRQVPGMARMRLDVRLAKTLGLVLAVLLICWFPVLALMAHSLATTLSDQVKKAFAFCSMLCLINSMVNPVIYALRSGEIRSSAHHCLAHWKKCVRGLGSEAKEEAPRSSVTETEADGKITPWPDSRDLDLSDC
Outline: (§1)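 Agonist pEC50 and efficacy at human receptor. Efficacy is expressed as a percentage relative to HU210 efficacy. Values are the mean of at least two determinations.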

[2] = biological target: T2, Cannabinoid receptor 1 (Homo sapiens, UniProt P21554); assay: Agonist activity at human CB1 receptor; format: functional; outline: as §1
T2 sequence (P21554 whole entry): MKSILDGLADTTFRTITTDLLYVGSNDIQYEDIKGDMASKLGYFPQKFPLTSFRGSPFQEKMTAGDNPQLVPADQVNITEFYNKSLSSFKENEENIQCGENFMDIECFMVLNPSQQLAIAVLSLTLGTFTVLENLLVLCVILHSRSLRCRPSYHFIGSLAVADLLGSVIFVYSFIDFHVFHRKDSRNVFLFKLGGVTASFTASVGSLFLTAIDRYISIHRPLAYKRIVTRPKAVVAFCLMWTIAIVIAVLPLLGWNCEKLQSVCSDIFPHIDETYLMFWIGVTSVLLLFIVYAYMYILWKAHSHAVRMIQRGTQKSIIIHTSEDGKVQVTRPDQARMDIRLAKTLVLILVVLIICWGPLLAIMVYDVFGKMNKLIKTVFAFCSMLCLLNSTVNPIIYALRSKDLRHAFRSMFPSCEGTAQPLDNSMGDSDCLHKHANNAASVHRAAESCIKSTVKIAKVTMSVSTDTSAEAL

[3] = biological target: T1, Cannabinoid receptor 2; assay: Agonist activity at human CB2 receptor relative to HU210; format: functional; outline: as §1
[4] = biological target: T2, Cannabinoid receptor 1; assay: Agonist activity at human CB1 receptor up to 30 uM; format: functional
Outline: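 Human CB1 receptor agonist assay, tested at concentrations up to 30 µM (method per cited reference). Potency reported as pEC50. Efficacy is expressed as a percentage of the efficacy of the full agonist HU210. Values are the mean of at least two determinations.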

[5] = biological target: T2, Cannabinoid receptor 1; assay: Agonist activity at human CB1 receptor relative to HU210; format: functional; outline: as §1
[6] = Aqueous solubility of the compound; format: physicochemical
[7] = Blood clearance in rat at 1 mg/kg, iv; format: ADME, organism-based; parameters: dose 1 mg/kg, route intravenous
Outline: (§2)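 Rats given an intravenous infusion at a target dose of 1 mg free base/kg for pharmacokinetic parameters.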

[8] = Cmax in rat brain at 6.6 uM; format: ADME, organism-based; parameters: dose 6.6 uM
[9] = Oral bioavailability in rat at 3 mg/kg; format: ADME, organism-based; conditions: in vivo
Outline: (§3)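 Rats given a single oral dose by gastric gavage, formulated in 1% (w/v) aqueous methylcellulose, at a target dose of 3 mg/kg free base, for pharmacokinetic parameters.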

[10] = Half life in rat at 1 mg/kg, iv; format: ADME, organism-based; parameters: dose 1 mg/kg, route intravenous; conditions: in vivo; outline: as §2
[11] = Ratio of drug level in brain to blood in rat at 1 mg/kg, po; format: ADME, organism-based; parameters: dose 1 mg/kg, route oral
Outline: (§4)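 Rat blood and brain tissue samples taken from FCA weight-bearing study animals 1 h after a 1 mg/kg oral dose. Compound concentrations measured in each; brain:blood ratio derived from the two concentrations.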

[12] = Drug level in rat brain at 1 mg/kg, po after 1 hr; format: ADME, organism-based; parameters: dose 1 mg/kg, route oral; conditions: read-out: Drug uptake; outline: as §4
[13] = Drug level in rat blood at 1 mg/kg, po after 1 hr; format: ADME, organism-based; parameters: dose 1 mg/kg, route oral; outline: as §4
[14] = Cmax in rat at 3 mg/kg, po; format: ADME, organism-based; parameters: dose 3 mg/kg, route oral; conditions: in vivo; outline: as §3
[15] = system: Rattus norvegicus; assay: Toxicity in rat assessed as induction of hypothermia up to 300 mg/kg po; format: organism-based; parameters: dose 300 mg/kg, route oral; conditions: in vivo
[16] = Tmax in rat at 3 mg/kg, po; format: ADME, organism-based; parameters: dose 3 mg/kg, route oral; conditions: in vivo; outline: as §3
[17] = Volume of distribution at steady state in rat at 1 mg/kg, iv; format: ADME, organism-based; parameters: dose 1 mg/kg, route intravenous; conditions: in vivo, read-out: Vdss; outline: as §2

Compound	EC50 [1] [µM]	EC50 [2] [µM]	Efficacy [3] [%]	other results
C[C@@H]1CC[C@H](C)N1c1ccc(-c2cc3ccccc3o2)nn1	0.158	> 31.6	70	–
COc1ccc(-c2ccc(N3CCOCC3)nn2)c(Cl)c1	> 31.6	> 31.6	–	–
Clc1cccc(-c2ccc(NC3CCCCC3)nn2)c1Cl	0.2	> 31.6	69	–
FC(F)(F)Oc1ccccc1-c1ccc(N2CCOCC2)nn1	1.26	> 31.6	55	–
Clc1cccc(-c2ccc(N3CCOCC3)cc2)c1Cl	0.0398	–	86	Activity [4]: inactive
Clc1cccc(-c2ccc(N3CCCCC3)nn2)c1Cl	0.00631	> 31.6	86	–
C[C@@H]1CC[C@H](C)N1c1ccc(-c2cccc3cnccc23)nn1	0.0398	20	93	Efficacy [5]: 52%
C[C@@H]1CC[C@H](C)N1c1ccc(-c2cccc3cccnc23)nn1	0.0794	> 31.6	82	–
Clc1ccccc1-c1ccc(N2CCOCC2)nn1	1.58	> 31.6	77	–
Clc1cc(Cl)c(Cl)c(-c2ccc(N3CCOCC3)nn2)c1	0.0501	> 31.6	78	–
Cc1cccc(-c2ccc(N3CCOCC3)nn2)c1C	2	> 31.6	71	–
Clc1cccc(-c2cnc(N3CCOCC3)nn2)c1Cl	0.1	–	78	Activity [4]: inactive
Clc1cccc(-c2ccc(N3CCOCC3)nc2)c1Cl	–	–	–	Activity [4]: inactive
Clc1cccc(-c2ccc(N3CCOCC3)nn2)c1Cl	0.0794	> 31.6	76	solubility [6]: 6 µg/mL (≈ 19.3 µM); Activity [4]: inactive
c1ccc(COc2cccc(-c3ccc(N4CCOCC4)nn3)c2)cc1	> 31.6	> 31.6	–	–
Clc1cccc(-c2cnc(N3CCOCC3)cn2)c1Cl	0.0398	–	89	solubility [6]: 1 µg/mL (≈ 3.22 µM); Activity [4]: inactive
Clc1ccc(-c2ccc(N3CCOCC3)nn2)c(Cl)c1	> 31.6	> 31.6	–	–
Cc1ccc(-c2ccc(N3CCOCC3)nn2)c(Cl)c1	> 31.6	> 31.6	–	–

Compound	EC50 [1] [µM]	EC50 [2] [µM]	Efficacy [3] [%]	other results
FC(F)(F)c1cccc(-c2ccc(N3CCOCC3)nn2)c1	1	> 31.6	15	–
C[C@@H]1CC[C@H](C)N1c1ccc(-c2cccc(Cl)c2Cl)nn1	0.00126	2.51	83	Efficacy [5]: 57%
c1ccc(COc2ccccc2-c2ccc(N3CCOCC3)nn2)cc1	0.631	3.98	45	Efficacy [5]: 11%
Clc1cccc(-c2ccc(NC3CCOCC3)nn2)c1Cl	> 31.6	> 31.6	–	–
Clc1cccc(-c2ccc(N3CCCC3)nn2)c1Cl	0.0251	> 31.6	56	–
FC(F)(F)c1cccc(-c2ccc(N3CCOCC3)nn2)c1C(F)(F)F	0.158	> 31.6	75	–
C[C@@H]1CC[C@H](C)N1c1ccc(-c2c[nH]c3ccccc23)nn1	0.251	> 31.6	61	–
Cc1ccccc1-c1ccc(N2CCOCC2)nn1	7.94	> 31.6	38	–
C[C@@H]1CC[C@H](C)N1c1ccc(-c2cccc3ncccc23)nn1	0.2	> 31.6	75	–
Clc1cccc(-c2cnc(N3CCOCC3)nc2)c1Cl	0.2	–	67	Activity [4]: inactive
Clc1cccc(-c2ncc(N3CCOCC3)cn2)c1Cl	0.0501	–	92	solubility [6]: < 1 µg/mL; Activity [4]: inactive
C[C@@H]1C=C[C@H](C)N1c1ccc(-c2cccc(Cl)c2Cl)nn1	0.000631	6.31	93	Efficacy [5]: 21%
FC1(F)CCN(c2ccc(-c3cccc(Cl)c3Cl)nn2)CC1	0.0158	> 31.6	83	–
O=S1(=O)CCN(c2ccc(-c3cccc(Cl)c3Cl)nn2)CC1	0.631	> 31.6	89	–
COc1ccccc1-c1ccc(N2CCOCC2)nn1	12.6	> 31.6	37	–
Clc1ccc(Cl)c(-c2ccc(N3CCOCC3)nn2)c1	0.398	> 31.6	39	–
C[C@@H]1CC[C@H](C)N1c1ccc(-c2cncc3ccccc23)nn1	0.01	7.94	85	clearance [7]: 57 mL/min/kg; Cmax at 6.6 µM [8]: 11000 nM; bioavailability [9]: 26%; Efficacy [5]: 71%; half-life [10]: 18 min; Kp [11]: 1; concentration at 1 h [12]: 500 nM; concentration at 1 h [13]: 300 nM; Cmax [14]: 340 nM; Activity [15]: Toxic; Tmax [16]: 54 min; Vd [17]: 1.7 L/kg
FC(F)(F)c1ccccc1-c1ccc(N2CCOCC2)nn1	1.26	> 31.6	78	–
